# Screening data (PubChem)
# Only some compounds are listed: those with a hit (about 2.7% of all), similar ones and a draw of the others.
# OX1R antag-1 – antagonists of human orexin 1 receptor (OX1R); actives 1.8% (n = 330,000); inhibition, % at 6.6 µM; OX1R-expressing cells, FRET antagonist read-out; O43613; in the data active means inhibition mostly above about 38%, no sharp cut-off; inactive means mostly below about 40%
# Target sequence (O43613 whole entry, looked up): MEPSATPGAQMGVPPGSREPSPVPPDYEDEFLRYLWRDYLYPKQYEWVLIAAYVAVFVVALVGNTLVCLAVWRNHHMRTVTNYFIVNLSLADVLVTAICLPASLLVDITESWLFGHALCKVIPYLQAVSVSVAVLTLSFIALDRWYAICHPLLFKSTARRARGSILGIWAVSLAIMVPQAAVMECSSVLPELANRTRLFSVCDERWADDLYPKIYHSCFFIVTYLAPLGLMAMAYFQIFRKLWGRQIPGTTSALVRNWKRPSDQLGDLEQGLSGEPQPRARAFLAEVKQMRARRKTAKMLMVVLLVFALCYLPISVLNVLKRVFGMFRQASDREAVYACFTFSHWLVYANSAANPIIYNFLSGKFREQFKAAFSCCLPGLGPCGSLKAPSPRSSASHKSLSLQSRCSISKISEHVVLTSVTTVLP
# CHO parental Ca – counter-screen for OX1R antagonists: effect in parental CHO cells. actives 0.63% (n = 330,000). parental CHO-K1, ATP-induced calcium, Fluo-8 fluorescence. inhibition, % at 5.6 µM;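 active means inhibition above that plate's mean sample inhibition plus 3 SD, cut at about 26% in these data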
#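 test system = CHO parental line | reagent = ATP stimulus | measured by = intracellular calcium via Fluo-8 no-wash fluorescent dye | control set = ATP and no-ATP DMSO wells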
# OXTR agonist – activates the human oxytocin receptor; P30559; CHO-OTR cells, Fluo-8 calcium fluorescence; normalized: DMSO 0%, oxytocin 100%; activation, % at 3 µM; actives 0.32% (n = 320,000); AID 2435;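 active means activation above the mean of all tested compounds plus 3 SD, cutoff set per screening run, cut at about 20% in these data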;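 further: peak over basal fluorescence ratio from a 100 s FLIPR kinetic read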
# OXTR potentiate – potentiators of human oxytocin receptor; CHO-OTR cells, Fluo-8 calcium fluorescence, potentiator mode; 0% = oxytocin EC15, 100% = EC100; actives 0.061% (n = 320,000); AID 2445; activation, % at 3 µM; P30559;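 active means activation above that plate's cutoff, the mean activation of tested compounds plus 3 SD, cut at about 6.6% in these data, passing the limit was not always enough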
#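 Material: human OTR in CHO cells. Compound: 3.0 µM, one dose. Timing: compound 6 min at room temperature before oxytocin, 100 s read. Evaluation: % activation of max/min ratio relative to oxytocin controls. Replication: single well per compound, singlicate. Signal: Fluo-8 calcium dye fluorescence.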
# OX1R antag-2 – antagonists of human orexin 1 receptor | actives 0.43% (n = 330,000) | AID 434989 | inhibition, % at 5 µM | O43613 | CHO/OX1R cells, Fluo-8 calcium fluorescence, orexin A;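 active means inhibition above its plate's threshold, mean inhibition of all tested compounds on the plate plus 3 SD, cut at about 37% in these data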
# V1R ag counter – V1a receptor agonism, counter-screen for OXTR agonists. P37288. CHO-V1R cells, Fluo-8 calcium fluorescence, agonist mode; 0% DMSO, 100% 3 nM vasopressin. activation, % at 3 µM. actives 0.25% (n = 320,000). AID 2797;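 active means activation above the mean activation of all tested compounds plus 3 SD, per screening run, cut at about 20% in these data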;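 further: signal is peak over basal fluorescence ratio across a 100 second FLIPR read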
# Hits are given with their value; i = inactive.
SMILES,OX1R antag-1,CHO parental Ca,OXTR agonist,OXTR potentiate,OX1R antag-2,V1R ag counter
O=[N+]([O-])c1ccc(O)c(Nc2c([N+](=O)[O-])ccc3nonc23)c1,i,i,i,i,i,i
O=C(Nc1ccc2c(c1)N(S(=O)(=O)c1cccs1)CCC2)c1c(F)cccc1Cl,55,i,i,i,i,i
COc1ccc(/C=C2\SC(=S)N(CCCC(=O)Nc3ccc(C(=O)O)cc3)C2=O)cc1OC,i,i,i,i,i,i
CC(=O)c1ccccc1Oc1nc(CN2CCOCC2)nc2scc(-c3cccs3)c12,44,i,i,i,i,i
Cc1cccc(C)c1N=Nc1c(C)cc(O)cc1C,i,60,i,i,i,i
COc1ccccc1N1CC(C(=O)Nc2ccc(N3CCOCC3)cc2)CC1=O (stereo unspecified),i,i,i,i,i,i
OCCCc1nc2n(n1)C(c1cccs1)C=C(c1ccccc1)N2 (stereo unspecified),i,33.2,82.4,i,i,50.4
O=C(O)C1CCN(C(=O)c2ccccc2Cl)CC1,i,i,i,i,i,i
COc1ccc(C)cc1NC(=O)c1ccccc1NS(=O)(=O)c1cccc2cccnc12,70,i,i,i,i,i
CCC(C)NC(=O)COc1ccc(OCc2ccccc2)cc1 (stereo unspecified),i,i,i,i,i,i
Cc1c(C#N)c(O)[nH]c(=O)c1N=Nc1ccc(S(N)(=O)=O)cc1,41,i,i,i,i,i
N#CC1=C(N)SC(N)=C(C#N)C1Cc1ccccc1,39,i,i,i,i,i
COc1ccc(CNC(=O)C(C)OC(=O)c2cccs2)cc1 (stereo unspecified),i,i,i,i,i,i
CC(=O)Oc1c(C)cc(Cl)cc1C(=O)Nc1ccc([N+](=O)[O-])cc1Cl,71.2,i,i,i,i,i
O=C(NCc1cccc(C(F)(F)F)c1)c1cc(Cl)cc(Cl)c1,42,i,i,i,i,i
COc1cccc2c(=O)c3ccccc3oc12,62.4,i,i,i,i,i
COc1ccc(Cn2c(N)c(C#N)c3nc4ccccc4nc32)cc1,i,i,i,i,i,i
CCc1ccc(-c2cc(C)no2)cc1S(=O)(=O)N1CCOc2ccccc21,49,i,i,i,i,i
Cc1cc(C)cc(N(CC(=O)Nc2ccccc2)C2=NC3CS(=O)(=O)CC3S2)c1 (stereo unspecified),60.5,i,i,i,i,i
CCCCN(C(=O)C1CCCO1)c1c(N)n(CCC)c(=O)[nH]c1=O (stereo unspecified),i,i,i,i,i,i
Cc1ccc(NC(=O)c2ccc(NCCN)c([N+](=O)[O-])c2)cc1Cl,i,i,i,i,i,i
CC(C)(C)c1ccc(CN(Cc2ccco2)Cc2nnnn2C2CCCC2)cc1,i,48,i,i,i,i
O=C(NCc1cccc(Cl)c1)c1cccc(S(=O)(=O)N2CCCC2)c1,i,i,i,i,i,i
CCCN(CC(=O)Nc1ccccc1OC)C(=O)c1ccc(COc2ccccc2)o1,i,i,i,i,i,i
COc1ccc(-c2csc(NC(=O)C3CCN(c4ncnc5sc(C)c(C)c45)CC3)n2)cc1OC,76.1,74.7,i,i,45.3,i
SMILES,OX1R antag-1,CHO parental Ca,OXTR agonist,OXTR potentiate,OX1R antag-2,V1R ag counter
Cc1cc(C)c(OCC(=O)Nc2ccccc2N2CCOCC2)c(C)c1,i,41,i,i,44,i
C=CCN(c1ccccc1)S(=O)(=O)c1cccc(C(=O)NCC(c2cccs2)N2CCOCC2)c1 (stereo unspecified),39.4,i,i,i,i,i
O=C1NC[C@H](c2ccccc2)OC(=O)[C@@H](Cc2ccc(F)cc2)C/C=C\C[C@H]1CC(=O)N(CCO)Cc1ccccc1,56,i,i,i,i,i
O=C(Oc1ccccc1C(=O)Oc1ccccc1)c1cccnc1,i,i,i,i,i,i
CC(Oc1ccc(F)cc1F)C(=O)NNC(=S)NCC1CCCO1 (stereo unspecified),i,i,i,i,i,i
Nc1nc(N)c(N=O)c(OCC2CCCCC2)n1,40,i,i,i,i,i
COc1ccccc1CNC(=O)CSc1ccc(-c2cccs2)nn1,59,i,i,i,i,i
Cc1ccc(NC(=O)c2ccc3c(c2)C(=O)N(CC2CCCO2)C3=O)cc1C (stereo unspecified),i,i,i,i,i,i
CC(=O)c1ccc(-c2nnc(CCC(=O)N(C)Cc3cccc4cnccc34)o2)s1,35,i,i,i,i,i
CC(C)NC(=O)C1CCCN(S(=O)(=O)c2cccs2)C1 (stereo unspecified),i,i,i,i,i,i
Cc1ccc(CNC(=O)CN(C)S(=O)(=O)c2cccc3nsnc23)cc1,71,i,i,i,i,i
COc1cc(Cl)ccc1OCc1cc(C(=O)NCC(C)c2ccccc2)no1 (stereo unspecified),i,i,i,i,i,i
CCOc1ccccc1N(CC(=O)NCCc1ccc(OC)c(OC)c1)S(=O)(=O)c1ccccc1,75.7,i,i,i,i,i
COc1ccc(CNC(=O)C2Cc3cc(S(=O)(=O)N4CCCC4)ccc3N2C(C)=O)c(OC)c1 (stereo unspecified),i,i,i,i,i,i
CCC(=O)NC1=C(NC(C)c2ccccc2)C(=O)c2ccccc2C1=O (stereo unspecified),64,i,i,i,i,i
Clc1ccc(-c2ccc(CNCc3ccccn3)o2)cc1,i,i,i,i,i,i
N=c1c(C(=O)NCCN2CCOCC2)cc2c(=O)n3ccccc3nc2n1Cc1ccc(F)cc1,60.1,i,i,i,i,i
O=C(NC(=S)NNC(=O)c1cccs1)c1ccccc1,i,i,i,i,i,i
c1csc(CSc2nc3ccccc3s2)c1,i,i,i,i,i,i
CN(C(=O)c1ccccc1C(=O)OCC(=O)Nc1ccccc1)c1ccccc1,i,i,i,i,i,i
Cc1cc(C)c(NC(=O)CSc2nnc(Cc3cccn3C)n2-c2ccc(F)cc2)c(C)c1,60,i,i,i,i,i
C=CCSc1nsc(NC(=O)Nc2ccc(F)cc2)n1,70,51,i,i,i,i
C/C=C(/C)C(=O)OC1c2c(ccc3ccc(=O)oc23)OC(C)(C)C1OC(=O)/C(C)=C\C (stereo unspecified),44,75,i,i,i,i
CC1(C)CC(=O)C=C(Nc2ccc(Cl)c(Br)c2)C1,i,i,i,i,i,i
CC(C)(C)[C@H]1COC(=O)[C@@H](Cc2ccc(F)cc2)C/C=C\C[C@@H](CC(=O)N[C@H](CO)Cc2ccccc2)C(=O)N1,i,i,i,i,i,i
O=C(NCCS(=O)(=O)N1CCC2(CC1)OCCO2)c1ccc(F)cc1,i,i,i,i,i,i
O=C(O)c1ccc(N2C(=O)c3cccc4c(C(=O)O)ccc(c34)C2=O)cc1,i,i,i,i,i,i
C=CCC1(CC=C)CCCN1C(=O)c1cc(COc2ccc(C)nc2)on1,i,52,i,i,i,i
